Laboratory results taken from ChEMBL document CHEMBL1909506, “Synthesis and anti-tumor activities of N'-benzylidene-2-(4-oxothieno[2,3-d]pyrimidin-3(4H)-yl)acetohydrazone derivatives” (Bioorg Med Chem Lett, 2011).
Activity calls are given as the source filed them. The calls are words filed in the database; no cut-off is given here.

Each compound was assayed on A549 (assay: Cytotoxicity against human A549 cells assessed as growth inhibition at 20 uM after 48 hrs by MTT assay). Details: not given.
Type: functional
How it was run: (§1)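 Single-concentration screen at 20 µM. Cell growth inhibition read by standard MTT assay after 48 h treatment and expressed as inhibition ratio.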

Row | SMILES | growth inhibition (GI)
1 | O=C(Cn1cnc2scc(-c3ccc4ccccc4c3)c2c1=O)N/N=C/c1ccc(Cl)c(F)c1 | inactive
2 | N#Cc1ccc(/C=N/NC(=O)Cn2cnc3scc(-c4ccc5ccccc5c4)c3c2=O)cc1 | inactive
3 | N#Cc1ccc(/C=N/NC(=O)Cn2cnc3scc(-c4ccc(Cl)cc4)c3c2=O)cc1 | inactive
4 | N#Cc1ccc(/C=N/NC(=O)Cn2cnc3scc(-c4ccccc4)c3c2=O)cc1 | inactive
5 | O=C(Cn1cnc2sc3c(c2c1=O)CCC3)N/N=C/c1cccc(O)c1 | inactive
6 | N#Cc1ccc(/C=N/NC(=O)Cn2cnc3sc4c(c3c2=O)CCC4)cc1 | inactive
7 | N#Cc1ccc(/C=N/NC(=O)Cn2cnc3sc4c(c3c2=O)CCCC4)cc1 | inactive
8 | O=C(Cn1cnc2sc3c(c2c1=O)CCCCC3)N/N=C/c1cccc(O)c1 | inactive
9 | Cc1csc2ncn(CC(=O)N/N=C/c3ccc(Cl)c(F)c3)c(=O)c12 | inactive
10 | O=C(Cn1cnc2sc3c(c2c1=O)CCC3)N/N=C/c1ccc(Cl)c([N+](=O)[O-])c1 | inactive
11 | O=C(Cn1cnc2scc(-c3ccc(Cl)cc3)c2c1=O)N/N=C/c1ccc(Cl)c(F)c1 | inactive
12 | O=C(Cn1cnc2scc(-c3ccc(Cl)cc3)c2c1=O)N/N=C/c1ccc(O)c(O)c1 | inactive
13 | Cc1csc2ncn(CC(=O)N/N=C/c3ccc(C#N)cc3)c(=O)c12 | inactive
14 | O=C(Cn1cnc2scc(-c3ccc4ccccc4c3)c2c1=O)N/N=C/c1cccc([N+](=O)[O-])c1 | inactive
15 | O=C(Cn1cnc2scc(-c3ccc(Cl)cc3)c2c1=O)N/N=C/c1cccc([N+](=O)[O-])c1 | inactive

What follows are compounds tested on HeLa (assay: Cytotoxicity against human HeLa cells assessed as growth inhibition at 20 uM after 48 hrs by MTT assay). Details: not given.
Type: functional
How it was run: as §1

Row | SMILES | growth inhibition (GI)
16 | O=C(Cn1cnc2scc(-c3ccc4ccccc4c3)c2c1=O)N/N=C/c1ccc(Cl)c(F)c1 | inactive
17 | N#Cc1ccc(/C=N/NC(=O)Cn2cnc3scc(-c4ccc5ccccc5c4)c3c2=O)cc1 | inactive
18 | N#Cc1ccc(/C=N/NC(=O)Cn2cnc3scc(-c4ccc(Cl)cc4)c3c2=O)cc1 | inactive
19 | N#Cc1ccc(/C=N/NC(=O)Cn2cnc3scc(-c4ccccc4)c3c2=O)cc1 | inactive
20 | O=C(Cn1cnc2sc3c(c2c1=O)CCC3)N/N=C/c1cccc(O)c1 | inactive
21 | N#Cc1ccc(/C=N/NC(=O)Cn2cnc3sc4c(c3c2=O)CCC4)cc1 | inactive
22 | N#Cc1ccc(/C=N/NC(=O)Cn2cnc3sc4c(c3c2=O)CCCC4)cc1 | inactive
23 | O=C(Cn1cnc2sc3c(c2c1=O)CCCCC3)N/N=C/c1cccc(O)c1 | inactive
24 | Cc1csc2ncn(CC(=O)N/N=C/c3ccc(Cl)c(F)c3)c(=O)c12 | inactive
25 | O=C(Cn1cnc2scc(-c3ccc(Cl)cc3)c2c1=O)N/N=C/c1ccc(Cl)c(F)c1 | inactive
26 | O=C(Cn1cnc2scc(-c3ccc(Cl)cc3)c2c1=O)N/N=C/c1ccc(O)c(O)c1 | inactive
27 | Cc1csc2ncn(CC(=O)N/N=C/c3ccc(C#N)cc3)c(=O)c12 | inactive
28 | O=C(Cn1cnc2scc(-c3ccc4ccccc4c3)c2c1=O)N/N=C/c1cccc([N+](=O)[O-])c1 | inactive
29 | O=C(Cn1cnc2scc(-c3ccc(Cl)cc3)c2c1=O)N/N=C/c1cccc([N+](=O)[O-])c1 | inactive

Same assay, conditions: read-out: GI

Row | SMILES | inhibition of growth at 20 µM [%]
30 | O=C(Cn1cnc2sc3c(c2c1=O)CCC3)N/N=C/c1ccc(Cl)c([N+](=O)[O-])c1 | 34

These compounds were tested against Induced myeloid leukemia cell differentiation protein Mcl-1 (Homo sapiens) (UniProt Q07820) (assay: Inhibition of mouse/human MCL1 expressed in Escherichia coli BL21 at 1 uM to 50 uM using FAM-labeled Bid-BH3 as tracer by fluorescence polarization assay). Details: not given.

Row | SMILES | inhibition
31 | O=C(Cn1cnc2scc(-c3ccc4ccccc4c3)c2c1=O)N/N=C/c1ccc(Cl)c(F)c1 | inactive
32 | N#Cc1ccc(/C=N/NC(=O)Cn2cnc3scc(-c4ccc5ccccc5c4)c3c2=O)cc1 | inactive
33 | N#Cc1ccc(/C=N/NC(=O)Cn2cnc3scc(-c4ccc(Cl)cc4)c3c2=O)cc1 | inactive
34 | N#Cc1ccc(/C=N/NC(=O)Cn2cnc3scc(-c4ccccc4)c3c2=O)cc1 | inactive
35 | O=C(Cn1cnc2sc3c(c2c1=O)CCC3)N/N=C/c1cccc(O)c1 | inactive
36 | N#Cc1ccc(/C=N/NC(=O)Cn2cnc3sc4c(c3c2=O)CCC4)cc1 | inactive
37 | N#Cc1ccc(/C=N/NC(=O)Cn2cnc3sc4c(c3c2=O)CCCC4)cc1 | inactive
38 | O=C(Cn1cnc2sc3c(c2c1=O)CCCCC3)N/N=C/c1cccc(O)c1 | inactive
39 | Cc1csc2ncn(CC(=O)N/N=C/c3ccc(Cl)c(F)c3)c(=O)c12 | inactive
40 | O=C(Cn1cnc2sc3c(c2c1=O)CCC3)N/N=C/c1ccc(Cl)c([N+](=O)[O-])c1 | inactive
41 | O=C(Cn1cnc2scc(-c3ccc(Cl)cc3)c2c1=O)N/N=C/c1ccc(Cl)c(F)c1 | inactive
42 | O=C(Cn1cnc2scc(-c3ccc(Cl)cc3)c2c1=O)N/N=C/c1ccc(O)c(O)c1 | inactive
43 | Cc1csc2ncn(CC(=O)N/N=C/c3ccc(C#N)cc3)c(=O)c12 | inactive
44 | O=C(Cn1cnc2scc(-c3ccc4ccccc4c3)c2c1=O)N/N=C/c1cccc([N+](=O)[O-])c1 | inactive
45 | O=C(Cn1cnc2scc(-c3ccc(Cl)cc3)c2c1=O)N/N=C/c1cccc([N+](=O)[O-])c1 | inactive

Each compound was assayed on MDA-MB-231 (assay: Cytotoxicity against human MDA-MB-231 cells assessed as growth inhibition at 20 uM after 48 hrs by MTT assay). Details: not given.
Type: functional
How it was run: as §1

Row | SMILES | growth inhibition (GI)
46 | O=C(Cn1cnc2scc(-c3ccc4ccccc4c3)c2c1=O)N/N=C/c1ccc(Cl)c(F)c1 | inactive
47 | N#Cc1ccc(/C=N/NC(=O)Cn2cnc3scc(-c4ccc5ccccc5c4)c3c2=O)cc1 | inactive
48 | N#Cc1ccc(/C=N/NC(=O)Cn2cnc3scc(-c4ccc(Cl)cc4)c3c2=O)cc1 | inactive
49 | N#Cc1ccc(/C=N/NC(=O)Cn2cnc3scc(-c4ccccc4)c3c2=O)cc1 | inactive
50 | O=C(Cn1cnc2sc3c(c2c1=O)CCC3)N/N=C/c1cccc(O)c1 | inactive
51 | N#Cc1ccc(/C=N/NC(=O)Cn2cnc3sc4c(c3c2=O)CCC4)cc1 | inactive
52 | N#Cc1ccc(/C=N/NC(=O)Cn2cnc3sc4c(c3c2=O)CCCC4)cc1 | inactive
53 | O=C(Cn1cnc2sc3c(c2c1=O)CCCCC3)N/N=C/c1cccc(O)c1 | inactive
54 | Cc1csc2ncn(CC(=O)N/N=C/c3ccc(Cl)c(F)c3)c(=O)c12 | inactive
55 | O=C(Cn1cnc2scc(-c3ccc(Cl)cc3)c2c1=O)N/N=C/c1ccc(Cl)c(F)c1 | inactive
56 | O=C(Cn1cnc2scc(-c3ccc(Cl)cc3)c2c1=O)N/N=C/c1ccc(O)c(O)c1 | inactive
57 | Cc1csc2ncn(CC(=O)N/N=C/c3ccc(C#N)cc3)c(=O)c12 | inactive
58 | O=C(Cn1cnc2scc(-c3ccc4ccccc4c3)c2c1=O)N/N=C/c1cccc([N+](=O)[O-])c1 | inactive
59 | O=C(Cn1cnc2scc(-c3ccc(Cl)cc3)c2c1=O)N/N=C/c1cccc([N+](=O)[O-])c1 | inactive

Same assay, conditions: MDA-MB-231, 48 h, read-out: GI

Row | SMILES | inhibition of growth at 20 µM [%]
60 | O=C(Cn1cnc2sc3c(c2c1=O)CCC3)N/N=C/c1ccc(Cl)c([N+](=O)[O-])c1 | 41
